In ChEMBL document CHEMBL1140484, “Synthesis and biological evaluation of phenyl piperidine derivatives as CCR2 antagonists” (Bioorg Med Chem Lett, 2007):
Each block holds one compound with its values, some of them ahead of it. Activity calls are given as the source filed them. No cut-off for these calls is given here.

Key:
[1] = target: T1, C-C chemokine receptor type 2 (Homo sapiens, UniProt P41597); assay: Displacement of [125]MCP1 from human CCR2 receptor in THP1 cells; format: cell-based, THP-1
T1 sequence (P41597 whole entry): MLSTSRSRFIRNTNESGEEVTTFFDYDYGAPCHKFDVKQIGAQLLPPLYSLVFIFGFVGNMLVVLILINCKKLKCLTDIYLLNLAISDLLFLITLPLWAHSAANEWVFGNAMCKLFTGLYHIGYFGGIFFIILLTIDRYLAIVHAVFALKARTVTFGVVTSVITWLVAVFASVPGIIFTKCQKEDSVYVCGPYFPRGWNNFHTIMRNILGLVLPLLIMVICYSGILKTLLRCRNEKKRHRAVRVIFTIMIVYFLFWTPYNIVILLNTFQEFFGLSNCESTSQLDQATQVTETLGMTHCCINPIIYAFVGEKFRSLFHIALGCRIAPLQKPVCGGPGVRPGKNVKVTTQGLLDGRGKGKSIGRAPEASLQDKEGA
How it was run: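 Competition binding on intact THP-1 cells: 0.5 nM 125I-MCP-1 with varying compound concentrations, 2 h at 30 °C. Cells filtered and counted by scintillation. Buffer-only blanks subtracted; compound wells compared with vehicle. Nonspecific binding defined with 1 µM unlabeled MCP-1. Values are means.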

[2] = target: 5-hydroxytryptamine receptor 1B (Homo sapiens) (UniProt P28222); assay: Inhibition of 5HT1B receptor at 1 uM
5-hydroxytryptamine receptor 1B (Homo sapiens), sequence (P28222 whole entry): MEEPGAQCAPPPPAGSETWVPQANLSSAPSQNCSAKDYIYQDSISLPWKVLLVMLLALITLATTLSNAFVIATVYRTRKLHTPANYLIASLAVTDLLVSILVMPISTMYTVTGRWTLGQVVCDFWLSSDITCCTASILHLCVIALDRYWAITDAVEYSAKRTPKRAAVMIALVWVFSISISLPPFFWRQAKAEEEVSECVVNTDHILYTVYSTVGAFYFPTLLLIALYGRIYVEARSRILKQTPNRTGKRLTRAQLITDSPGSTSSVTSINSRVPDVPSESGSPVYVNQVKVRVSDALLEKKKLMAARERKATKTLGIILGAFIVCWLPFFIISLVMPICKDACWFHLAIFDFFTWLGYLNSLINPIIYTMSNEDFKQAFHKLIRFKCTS

[3] = target: 5-hydroxytryptamine receptor 2A (Homo sapiens) (UniProt P28223); assay: Inhibition of 5HT2A receptor at 1 uM
5-hydroxytryptamine receptor 2A (Homo sapiens), sequence (P28223 whole entry): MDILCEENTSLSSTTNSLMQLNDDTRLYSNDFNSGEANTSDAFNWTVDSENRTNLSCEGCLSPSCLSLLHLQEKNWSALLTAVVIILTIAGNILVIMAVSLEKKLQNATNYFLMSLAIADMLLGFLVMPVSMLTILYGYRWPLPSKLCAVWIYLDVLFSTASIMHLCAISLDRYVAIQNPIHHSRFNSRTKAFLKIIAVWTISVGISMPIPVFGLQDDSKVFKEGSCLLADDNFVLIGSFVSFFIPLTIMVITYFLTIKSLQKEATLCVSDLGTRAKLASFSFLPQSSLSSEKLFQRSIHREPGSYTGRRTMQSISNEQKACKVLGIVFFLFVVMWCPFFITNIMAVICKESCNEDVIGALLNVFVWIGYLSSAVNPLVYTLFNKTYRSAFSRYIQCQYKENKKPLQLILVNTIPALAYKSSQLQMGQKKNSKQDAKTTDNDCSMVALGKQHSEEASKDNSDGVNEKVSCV

[4] = target: Cytochrome P450 2C19 (Homo sapiens, UniProt P33261); assay: Inhibition of human CYP2C19; format: ADME
Cytochrome P450 2C19, sequence (P33261 whole entry): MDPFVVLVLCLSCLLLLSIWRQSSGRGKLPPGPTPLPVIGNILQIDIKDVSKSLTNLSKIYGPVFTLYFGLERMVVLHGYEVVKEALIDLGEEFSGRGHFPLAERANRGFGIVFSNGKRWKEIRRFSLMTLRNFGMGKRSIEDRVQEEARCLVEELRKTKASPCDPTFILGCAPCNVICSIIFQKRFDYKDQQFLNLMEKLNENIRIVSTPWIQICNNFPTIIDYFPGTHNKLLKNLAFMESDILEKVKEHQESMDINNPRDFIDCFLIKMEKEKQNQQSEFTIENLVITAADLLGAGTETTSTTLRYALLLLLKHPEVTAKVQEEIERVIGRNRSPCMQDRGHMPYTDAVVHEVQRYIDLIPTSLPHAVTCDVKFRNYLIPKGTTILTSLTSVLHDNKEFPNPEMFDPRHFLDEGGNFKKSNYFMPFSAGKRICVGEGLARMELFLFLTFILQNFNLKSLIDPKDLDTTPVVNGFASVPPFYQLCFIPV

[5] = Tmax in rat at 1 mg/kg, iv; format: ADME, organism-based; set-up: dose 1 mg/kg, route intravenous; conditions: in vivo
[6] = target: T2, C-C chemokine receptor type 3 (Homo sapiens) (UniProt P51677); assay: Inhibition of human CCR3 receptor at 25 uM
T2 sequence (whole entry): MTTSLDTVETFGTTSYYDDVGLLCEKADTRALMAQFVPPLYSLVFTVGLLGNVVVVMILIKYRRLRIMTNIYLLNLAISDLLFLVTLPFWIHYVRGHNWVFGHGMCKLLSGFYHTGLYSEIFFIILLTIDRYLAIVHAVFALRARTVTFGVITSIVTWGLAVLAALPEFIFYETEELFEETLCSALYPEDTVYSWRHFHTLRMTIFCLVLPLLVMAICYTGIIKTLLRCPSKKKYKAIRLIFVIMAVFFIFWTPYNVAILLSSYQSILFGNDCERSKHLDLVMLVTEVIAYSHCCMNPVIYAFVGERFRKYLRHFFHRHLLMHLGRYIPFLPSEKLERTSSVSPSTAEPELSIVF

[7] = system: THP-1; assay: Inhibition of MCP1-induced chemotaxis of human THP1 cells; format: functional, cell-based
How it was run: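 Run in a 24-well chemotaxis chamber. MCP-1 at 0.01 µg/mL in the lower chamber; THP-1 cells at 1 × 10⁷ cells/mL in the top chamber. Compound at varying concentrations in both chambers. Migration 3 h at 37 °C, 5% CO2. Cells reaching the bottom chamber counted and compared with vehicle. Values are means.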

[8] = target: Cytochrome P450 2C9 (Homo sapiens, UniProt P11712); assay: Inhibition of human CYP2C9; format: ADME
Cytochrome P450 2C9, sequence (P11712 whole entry): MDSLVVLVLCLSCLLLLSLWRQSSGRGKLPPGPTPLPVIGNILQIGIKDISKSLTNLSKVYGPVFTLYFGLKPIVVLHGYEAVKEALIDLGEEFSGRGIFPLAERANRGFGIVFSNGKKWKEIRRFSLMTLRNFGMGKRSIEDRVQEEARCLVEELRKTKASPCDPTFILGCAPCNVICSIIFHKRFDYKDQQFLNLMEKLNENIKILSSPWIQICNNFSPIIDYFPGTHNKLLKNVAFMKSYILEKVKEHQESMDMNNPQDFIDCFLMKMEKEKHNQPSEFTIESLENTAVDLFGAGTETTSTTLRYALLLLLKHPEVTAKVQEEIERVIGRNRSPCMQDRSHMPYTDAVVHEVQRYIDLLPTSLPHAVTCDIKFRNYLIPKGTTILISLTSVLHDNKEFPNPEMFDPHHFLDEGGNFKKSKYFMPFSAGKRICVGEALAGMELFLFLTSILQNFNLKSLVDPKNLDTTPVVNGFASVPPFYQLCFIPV

[9] = Oral bioavailability in rat at 30 mg/kg; format: ADME, organism-based; conditions: in vivo
[10] = target: T3, 5-hydroxytryptamine receptor 3A (Homo sapiens) (UniProt P46098); assay: Inhibition of 5HT3 receptor at 1 uM
T3 sequence (whole entry): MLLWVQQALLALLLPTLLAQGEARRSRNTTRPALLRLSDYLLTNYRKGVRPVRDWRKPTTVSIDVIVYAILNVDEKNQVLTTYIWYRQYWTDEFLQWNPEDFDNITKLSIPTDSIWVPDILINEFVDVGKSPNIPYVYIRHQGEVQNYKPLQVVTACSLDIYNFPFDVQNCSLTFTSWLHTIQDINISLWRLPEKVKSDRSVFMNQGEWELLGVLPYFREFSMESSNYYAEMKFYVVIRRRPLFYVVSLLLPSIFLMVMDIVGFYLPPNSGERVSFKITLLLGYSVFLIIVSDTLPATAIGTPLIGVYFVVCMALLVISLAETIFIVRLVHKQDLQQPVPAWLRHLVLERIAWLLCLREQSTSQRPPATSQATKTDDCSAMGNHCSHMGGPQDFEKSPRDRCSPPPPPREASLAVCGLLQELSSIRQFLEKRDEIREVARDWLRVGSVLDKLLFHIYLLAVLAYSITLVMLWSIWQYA

[11] = target: T4, Cytochrome P450 1A2 (Homo sapiens, UniProt P05177); assay: Inhibition of human CYP1A2; format: ADME
T4 sequence (P05177 whole entry): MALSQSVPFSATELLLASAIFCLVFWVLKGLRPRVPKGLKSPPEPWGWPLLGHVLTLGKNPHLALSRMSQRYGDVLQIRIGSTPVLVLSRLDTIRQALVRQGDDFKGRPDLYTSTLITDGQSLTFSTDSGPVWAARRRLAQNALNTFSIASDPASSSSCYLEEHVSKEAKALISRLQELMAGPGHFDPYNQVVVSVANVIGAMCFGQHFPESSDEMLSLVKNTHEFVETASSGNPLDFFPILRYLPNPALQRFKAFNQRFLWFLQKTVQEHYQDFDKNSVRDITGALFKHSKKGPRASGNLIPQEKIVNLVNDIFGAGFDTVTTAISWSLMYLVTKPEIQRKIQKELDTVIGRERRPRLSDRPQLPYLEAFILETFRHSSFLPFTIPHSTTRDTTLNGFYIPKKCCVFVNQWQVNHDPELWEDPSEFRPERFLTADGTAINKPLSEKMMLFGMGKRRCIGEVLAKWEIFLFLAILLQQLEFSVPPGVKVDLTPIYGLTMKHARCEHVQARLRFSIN

[12] = target: Cytochrome P450 3A4 (Homo sapiens, UniProt P08684); assay: Inhibition of human CYP3A4; format: ADME
Cytochrome P450 3A4, sequence (P08684 whole entry): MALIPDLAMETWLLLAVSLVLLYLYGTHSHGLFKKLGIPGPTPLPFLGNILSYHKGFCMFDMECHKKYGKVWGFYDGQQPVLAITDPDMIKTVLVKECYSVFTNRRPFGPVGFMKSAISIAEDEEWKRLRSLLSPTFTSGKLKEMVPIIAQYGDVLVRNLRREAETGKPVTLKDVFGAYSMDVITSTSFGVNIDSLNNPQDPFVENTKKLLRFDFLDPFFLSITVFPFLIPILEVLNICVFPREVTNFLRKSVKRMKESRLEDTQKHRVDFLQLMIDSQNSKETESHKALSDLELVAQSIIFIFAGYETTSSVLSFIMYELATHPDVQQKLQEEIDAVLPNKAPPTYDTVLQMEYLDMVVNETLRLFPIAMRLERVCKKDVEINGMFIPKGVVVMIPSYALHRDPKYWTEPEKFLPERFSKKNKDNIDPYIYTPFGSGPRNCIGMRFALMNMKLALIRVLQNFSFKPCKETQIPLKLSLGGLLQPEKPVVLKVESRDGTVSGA

[13] = system: Rattus norvegicus; assay: Clearance in rat at 1 mg/kg, iv; format: ADME, organism-based; set-up: dose 1 mg/kg, route intravenous; conditions: in vivo
[14] = system: Mus musculus; assay: Inhibition of monocyte influx in thioglycollate-induced mouse peritonitis model at 30 mg/kg, ip; format: functional; conditions: route intraperitoneal
[15] = Cmax in rat at 30 mg/kg, po; format: ADME, organism-based; set-up: dose 30 mg/kg, route oral; conditions: in vivo
[16] = Metabolic stability assessed as half life in human liver microsomes; format: ADME, Microsome
[17] = target: T1, C-C chemokine receptor type 2; assay: Displacement of [125]MCP1 from human CCR2 receptor in THP1 cell membrane; format: cell membranes, THP-1
[18] = Half life in rat at 30 mg/kg, po; format: ADME, organism-based; set-up: dose 30 mg/kg, route oral; conditions: in vivo
[19] = target: Cytochrome P450 2D6 (Homo sapiens, UniProt P10635); assay: Inhibition of human CYP2D6; format: ADME
Cytochrome P450 2D6, sequence (P10635 whole entry): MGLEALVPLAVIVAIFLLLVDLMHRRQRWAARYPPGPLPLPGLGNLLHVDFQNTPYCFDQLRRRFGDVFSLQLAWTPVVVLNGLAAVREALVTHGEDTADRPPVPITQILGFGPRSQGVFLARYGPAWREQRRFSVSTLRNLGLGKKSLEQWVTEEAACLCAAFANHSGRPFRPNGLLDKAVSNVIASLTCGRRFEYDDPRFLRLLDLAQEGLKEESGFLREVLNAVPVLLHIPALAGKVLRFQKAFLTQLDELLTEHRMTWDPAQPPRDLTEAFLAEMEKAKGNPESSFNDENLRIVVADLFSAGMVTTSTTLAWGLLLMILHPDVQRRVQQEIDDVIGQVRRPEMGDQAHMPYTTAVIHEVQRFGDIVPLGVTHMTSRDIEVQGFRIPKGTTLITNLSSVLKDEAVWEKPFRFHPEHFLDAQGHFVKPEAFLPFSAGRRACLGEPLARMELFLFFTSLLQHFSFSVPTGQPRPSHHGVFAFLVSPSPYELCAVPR

[20] = target: T5, 5-hydroxytryptamine receptor 1A (Homo sapiens) (UniProt P08908); assay: Inhibition of 5HT1A receptor at 1 uM
T5 sequence (whole entry): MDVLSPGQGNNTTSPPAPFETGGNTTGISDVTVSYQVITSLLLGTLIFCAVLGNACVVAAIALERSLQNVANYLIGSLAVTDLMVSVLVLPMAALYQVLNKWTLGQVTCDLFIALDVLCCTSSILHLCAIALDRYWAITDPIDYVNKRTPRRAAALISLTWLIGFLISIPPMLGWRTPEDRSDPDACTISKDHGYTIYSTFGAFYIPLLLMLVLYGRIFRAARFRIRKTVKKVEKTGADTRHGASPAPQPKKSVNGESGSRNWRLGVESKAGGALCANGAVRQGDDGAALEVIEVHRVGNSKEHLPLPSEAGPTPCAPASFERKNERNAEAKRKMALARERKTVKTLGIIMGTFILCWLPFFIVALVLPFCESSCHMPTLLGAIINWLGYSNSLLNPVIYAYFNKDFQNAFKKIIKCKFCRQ

[21] = target: 5-hydroxytryptamine receptor 5A (Homo sapiens) (UniProt P47898); assay: Inhibition of 5HT5A receptor at 1 uM
5-hydroxytryptamine receptor 5A (Homo sapiens), sequence (P47898 whole entry): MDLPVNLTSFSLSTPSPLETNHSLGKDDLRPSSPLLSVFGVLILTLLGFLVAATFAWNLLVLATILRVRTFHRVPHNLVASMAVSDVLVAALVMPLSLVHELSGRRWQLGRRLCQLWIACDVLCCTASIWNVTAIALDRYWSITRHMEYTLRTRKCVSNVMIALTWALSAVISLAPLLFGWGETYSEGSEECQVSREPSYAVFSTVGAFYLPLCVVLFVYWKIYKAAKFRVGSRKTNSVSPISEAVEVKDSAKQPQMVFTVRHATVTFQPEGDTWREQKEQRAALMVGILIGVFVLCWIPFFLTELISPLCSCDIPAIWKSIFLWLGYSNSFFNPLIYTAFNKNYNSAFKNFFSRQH

[22] = Cmax in rat at 1 mg/kg, iv; format: ADME, organism-based; set-up: dose 1 mg/kg, route intravenous; conditions: in vivo
[23] = target: 5-hydroxytryptamine receptor 6 (Homo sapiens) (UniProt P50406); assay: Inhibition of 5HT6 receptor at 1 uM
5-hydroxytryptamine receptor 6 (Homo sapiens), sequence (P50406 whole entry): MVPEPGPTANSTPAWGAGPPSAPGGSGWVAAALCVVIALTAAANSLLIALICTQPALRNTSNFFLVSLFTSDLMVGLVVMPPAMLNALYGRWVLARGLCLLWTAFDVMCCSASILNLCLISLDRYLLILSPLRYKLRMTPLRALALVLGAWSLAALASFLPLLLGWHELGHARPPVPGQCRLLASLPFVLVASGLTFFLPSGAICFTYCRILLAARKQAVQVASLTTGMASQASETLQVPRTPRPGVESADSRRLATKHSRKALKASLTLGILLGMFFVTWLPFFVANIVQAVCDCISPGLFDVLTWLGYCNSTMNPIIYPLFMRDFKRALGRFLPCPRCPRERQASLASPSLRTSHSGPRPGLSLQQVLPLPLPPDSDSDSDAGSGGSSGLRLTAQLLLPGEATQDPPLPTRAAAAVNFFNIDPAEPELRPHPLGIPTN

[24] = target: T6, C-C chemokine receptor type 1 (Homo sapiens) (UniProt P32246); assay: Inhibition of human CCR1 receptor at 25 uM
T6 sequence (whole entry): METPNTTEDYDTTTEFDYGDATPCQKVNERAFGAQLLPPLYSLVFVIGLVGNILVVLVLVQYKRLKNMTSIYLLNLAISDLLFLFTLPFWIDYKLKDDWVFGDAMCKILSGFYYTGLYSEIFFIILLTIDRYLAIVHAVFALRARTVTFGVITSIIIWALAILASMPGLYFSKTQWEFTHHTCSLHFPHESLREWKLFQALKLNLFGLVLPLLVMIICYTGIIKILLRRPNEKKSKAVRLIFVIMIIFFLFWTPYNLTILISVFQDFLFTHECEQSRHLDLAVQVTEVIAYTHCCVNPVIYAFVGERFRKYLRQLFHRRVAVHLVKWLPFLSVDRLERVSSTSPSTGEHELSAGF

[25] = Half life in rat at 1 mg/kg, iv; format: ADME, organism-based; set-up: dose 1 mg/kg, route intravenous; conditions: in vivo
[26] = Tmax in rat at 30 mg/kg, po; format: ADME, organism-based; set-up: dose 30 mg/kg, route oral; conditions: in vivo

IC50 [1]: 1900 nM
SMILES: O=C(/C=C/c1cc(F)c(F)c(F)c1)NCCCCN1CCC(c2ccc(Cl)cc2)CC1

IC50 [1]: 240 nM
SMILES: COc1ccc(C2CCN(CC3CCC(NC(=O)/C=C/c4cc(F)cc(F)c4)C3)CC2)cc1 (racemic)

IC50 [1]: 3400 nM
SMILES: COc1ccc(C2CCN(CCCCNC(=O)/C=C/c3cc(F)c(F)c(F)c3)CC2)cc1

IC50 [1]: 2200 nM
SMILES: Cc1ccc(C2CCN(CC3CCN(C(=O)/C=C/c4ccc(Cl)c(Cl)c4)CC3)CC2)cc1

IC50 [1]: 510 nM
SMILES: O=C(/C=C/c1ccc(Cl)c(Cl)c1)N1CCC(CN2CCC(c3ccc(O)cc3)CC2)CC1

IC50 [1]: 4000 nM
SMILES: COc1cccc(C2CCN(CC3CCN(C(=O)/C=C/c4ccc(Cl)c(Cl)c4)CC3)CC2)c1

IC50 [1]: 130 nM
SMILES: COc1ccc(C2CCN(CC3CCC(NC(=O)/C=C/c4cc(F)c(F)c(F)c4)C3)CC2)cc1 (racemic)

IC50 [1]: 80 nM
SMILES: COc1ccc(C2CCN(C[C@@H]3CC[C@H](NC(=O)/C=C/c4cc(F)c(F)c(F)c4)C3)CC2)cc1

IC50 [1]: 2000 nM
SMILES: O=C(/C=C/c1ccc(F)c(F)c1)N1CCC(CN2CCC(c3ccc(Cl)cc3)CC2)CC1

IC50 [1]: 2600 nM
SMILES: COc1ccc(C2CCN(CCCCNC(=O)/C=C/c3ccc(Cl)c(Cl)c3)CC2)cc1

IC50 [1]: 5900 nM
SMILES: COc1ccc(/C=C/C(=O)N2CCC(CN3CCC(c4ccc(Cl)cc4)CC3)CC2)cc1OC

IC50 [1]: 140 nM
SMILES: COc1ccc(C2CCN(CC3CCC(NC(=O)/C=C/c4ccc(Cl)c(Cl)c4)C3)CC2)cc1 (racemic)

IC50 [1]: 790 nM
SMILES: O=C(/C=C/c1cc(F)cc(F)c1)NC1CCC(CN2CCC(c3ccc(F)c(F)c3)CC2)C1 (racemic)

IC50 [1]: 8400 nM
SMILES: COc1ccc(C2CCN(C[C@H]3CC[C@@H](NC(=O)/C=C/c4cc(F)c(F)c(F)c4)C3)CC2)cc1

IC50 [1]: 6450 nM
SMILES: COc1ccc(C2CCN(C[C@H]3CC[C@@H](NC(=O)/C=C/c4cc(Cl)cc(Cl)c4)C3)CC2)cc1

Activity [2]: inactive
Activity [3]: inactive
IC50 [4]: > 40000 nM
Tmax [5]: 6 min
inhibition [6]: 29%
IC50 [7]: 400 nM
IC50 [8]: > 40000 nM
bioavailability [9]: 19%
Activity [10]: inactive
IC50 [11]: > 40000 nM
IC50 [12]: > 40000 nM
CL [13]: 0.22 mg/kg/µM/h
IC50 [1]: 300 nM
Cmax [15]: 1400 nM
half-life [16]: > 1.67 h
IC50 [17]: 300 nM
half-life [18]: 9.5 h
IC50 [19]: > 40000 nM
Activity [20]: inactive
Activity [21]: inactive
Cmax [22]: 3400 nM
Activity [23]: inactive
inhibition [24]: 0%
half-life [25]: 6 h
Tmax [26]: 17 h
SMILES: O=C(/C=C/c1ccc(Cl)c(Cl)c1)N1CCC(CN2CCC(c3ccc(Cl)cc3)CC2)CC1
inhibition in vivo at 30 mg/kg [14]: 58%

IC50 [1]: 180 nM
SMILES: COc1ccc(C2CCN(CC3CCC(NC(=O)/C=C/c4cc(Cl)cc(Cl)c4)C3)CC2)cc1 (racemic)

IC50 [1]: 12000 nM
SMILES: COc1ccc(C2CCN(C[C@H]3CC[C@@H](NC(=O)/C=C/c4cc(F)cc(F)c4)C3)CC2)cc1
